Residues, ends and D or L forms follow the SMILES beside them.

Experiment [1] deals with MCF-7 cells. As to the kind of experiment: Microinjection and time-lapse video microscopy, MCF-7. It is filed as cell-based. Summed up:
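MCF-7 cells are synchronized 48 h in 0.1% FCS, then released with 10% serum. At 20 h post-release, cells are microinjected in PBS with 70 kDa FITC-dextran (1 μg μL−1) plus peptide (50 μM) or GST-fusion protein (1 μg μL−1). Controls are FITC-dextran alone or non-injected cells. Time-lapse images every 30 min; first mitosis scored for abnormality and duration. Fisher's exact test.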

The subject of experiment [2] is His–CtBP1. As to the kind of experiment: Size exclusion chromatography of His–CtBP1. Format: biochemical. The settings on record: increasing concentrations of NADH; Superdex 200, PBS. (In general: SEC sorts molecules by how far they enter the pores of the column.)
Experiment [3] has as its system MCF-7 cells. As to the kind of experiment: Time-lapse video microscopy, peptide in medium, MCF-7. Format: cell-based. An outline of the steps: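 Cell-penetrating peptide or TAT alone goes into the medium of asynchronous MCF-7 cultures, imaged by time-lapse microscopy every 30 min for 65 h. Each cell's first mitosis is scored for abnormality (prolonged rounding, failed cytokinesis, death), with time in mitosis per cell. Total cell number increase is taken over the first 48 h. Fisher's exact test; experiments repeated at least twice.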

Experiment [4] has as its system CtBP1 homodimerization (CtBP1 fused to 434 repressor). As to the kind of experiment: CtBP1 reverse two-hybrid system. Format: cell-based. Particulars: for Target (homodimerization disrupted in RTHS): CtBP1 and CtBP2 RTHS, SICLOPPS; for Rank (top 3 CtBP1/CtBP2 inhibitors identified by SICLOPPS): ranked by drop spotting, CtBP1/CtBP2 RTHS. An outline of the steps:
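E. coli reverse two-hybrid hosts carry SICLOPPS cyclic peptide library plasmids; only clones whose peptide disrupts CtBP homodimerization survive on selective media. For CtBP1, 104 surviving colonies were picked, and their plasmids were isolated and retransformed into the CtBP1 RTHS. For drop-spotting, 2.5 μL of serial cell dilutions go onto selective plates with and without […].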

The subject of experiment [5] is MDA-MB-453 cells. In words: Microinjection and time-lapse video microscopy, MDA-MB-453. It is filed as cell-based. The settings on record: microinjected 50 μM.
The subject of experiment [6] is GST–CtBP1 / His–CtBP1. In words: GST pull down assay. Particulars: presence of NADH; 50 mM Tris–HCl pH 7.2 pull-down buffer. It is filed as biochemical. Summed up:
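Recombinant GST-CtBP1 and His-CtBP1 are expressed in E. coli and purified on glutathione or nickel resin, with 30 min 0.25 mM pyruvate on-resin to oxidize bound NADH. 10 mg mL−1 bacterial lysate blocks nonspecific binding.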

Experiment [7] deals with CtBP2 homodimerization (CtBP2 fused to 434 repressor). As to the kind of experiment: CtBP2 reverse two-hybrid system. Format: cell-based. The settings on record: arabinose-induced peptide production; 50 μM IPTG; minimal (selective) media.
Experiment [8] deals with lactate dehydrogenase. As to the kind of experiment: Lactate dehydrogenase activity. The settings on record: at concentrations of up to 100 μM. Format: biochemical.
Experiment [9] has as its target CtBP1 (His–CtBP1) (Homo sapiens, UniProt Q13363). In words: FRET-based CtBP1/NADH-binding assay.
In experiment [10] the test system is MCF-7 cells. As to the kind of experiment: Micronuclei assay, MCF-7. It is filed as cell-based. Particulars: up to 100 μM TAT; 48 h; >400 cells scored. An outline of the steps:
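Peptides are added to the medium of asynchronous MCF-7 cultures, and cells are fixed after 48 h for micronuclei counting, with >400 cells scored per point. Data are mean ± SEM of triplicate wells from a representative of at least two independent experiments. One-way ANOVA with Tukey's post hoc test.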

The test system of experiment [11] is CtBP1/CtBP2 dimerization (CFP–CtBP1, YFP–CtBP2) in COS-7 cells. As to the kind of experiment: CtBP cellular compartmentalization assay. The settings on record: 100 μM. Format: cell-based. An outline of the steps: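 COS-7 cells transfected with CFP–CtBP1 (pSCFP3A-based) and YFP–CtBP2 (pSYFP2-based) expression vectors. Test compound as TAT conjugate (100 μM) or 100 μM TAT added to medium. Expression and co-localization were imaged by fluorescence microscopy, and cells were scored by line analysis for cytoplasmic CFP–CtBP1, with cell numbers counted. Fisher's exact test on contingency tables versus TAT-treated cells.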

In experiment [12] the test system is breast cancer cells. Particulars: ref [31]; cited from earlier work.
Experiment [13] deals with CtBPs. Particulars: high concentrations of MTOB; ref [37]; cited from earlier work.
The subject of experiment [14] is colon cancer cells. Particulars: ref [36]; cited from earlier work.

For “GST–CtBP^DD: construct encoding the central dimerization domain (110–359) of CtBP2”, the “Cells with aberrant mitosis phenotype” value in [1] (protein injected at 1 μg μL−1 in PBS, MCF-7 (Fig. 7e)) was determined as 45%. The “Time in mitosis (in words)” value in [1] (protein injected at 1 μg μL−1 in PBS, MCF-7 (Fig. 7f)) is on record as “increased the time in mitosis, in line with that observed in CP61-treated cells”.
Regarding `NC(=O)C1=CN([C@@H]2O[C@H](COP(=O)(O)OP(=O)(O)OC[C@H]3O[C@@H](n4cnc5c(N)ncnc54)[C@H](O)[C@@H]3O)[C@@H](O)[C@H]2O)C=CC1` [NADH], the “Monomer to dimer shift of CtBP1” value in experiment [2] was “shifted to a peak corresponding to dimeric CtBP1 in a dose-dependent manner”.
Take `CSCC[C@@H]1NC(=O)[C@H](CCCNC(=N)N)NC(=O)[C@H](C(C)C)NC(=O)[C@H](C(C)C)NC(=O)[C@H]([C@@H](C)O)NC(=O)[C@H](Cc2c[nH]c3ccccc23)NC(=O)CNC(=O)[C@H](CO)NC(=O)[C@H](Cc2ccc(O)cc2)NC1=O` [CP61] (cyclo(GWTVVRMYS)): the “Concentration inhibiting the cellular function of CtBPs” value in experiment [3] (in cells (discussion summary)) came to 50 µM. Besides, in experiment [4], the “Target (homodimerization disrupted in RTHS)” value is reported as “CtBP1/CtBP2” and the “Rank (top 3 CtBP1/CtBP2 inhibitors identified by SICLOPPS)” value was 1. In experiment [4] (arabinose-induced peptide production, 50 μM IPTG, minimal (selective) media), the “Survival on selective media / disruption of CtBP1 homodimerization” value is reported as “Restoration of growth with arabinose”. Moreover, the “Length of time in mitosis (in words)” value in [5] (MDA-MB-453 (Fig. 8b)) was “did not affect the length of time MDA-MB-453 cells spent in mitosis”. In addition, the “Percentage of mitoses that were aberrant (in words)” value in [5] (MDA-MB-453, P > 0.05 compared to control-injected) is “did not significantly affect the percentage of mitoses that were aberrant”. Further, in experiment [1] (microinjected 50 μM, MCF-7, control-injected 10.2%, P < 0.0001 (Fig. 8a)), the “Mitoses that were aberrant” value worked out at 50.8%. The “Mean length of time in mitosis” value in [1] (microinjected 50 μM, MCF-7, control-injected 1.9 h (Fig. 8b)) is recorded as 4 h. For the same molecule, in [6], the “Disruption of NADH-dependent association between GST–CtBP1 and His–CtBP1” value is recorded as “disrupted”. In experiment [7], the “Survival on selective media / disruption of CtBP2 homodimerization” value was “Restoration of growth with arabinose”. The “Effect on activity of lactate dehydrogenase” value in experiment [8] was “no effect”. Also, in experiment [9] (excitation 285 nm, emission 425 nm, 300 nM His–CtBP1, room temperature), the “Reduction of NADH-dependent FRET signal (CtBP1–NADH interaction)” value is “reduced upon addition of CP61, in a dose-dependent manner”. The “Mechanism of inhibition of NADH-binding” value in [9] (maximum FRET signal at saturating NADH reduced in a CP61-dependent manner) is given as “allosteric mechanism for inhibition of NADH-binding”.
Regarding SGW PLSTWY (head to tail) [CP68], in experiment [4], the “Target (homodimerization disrupted in RTHS)” value is “CtBP1/CtBP2” and the “Rank (top 3 CtBP1/CtBP2 inhibitors identified by SICLOPPS)” value worked out at 2.
As to GRKKRRQRRRPPQ [TAT], the “Increase in cell numbers” value in experiment [3] (50 μM, 48 hours) is 111%. In addition, the Cells containing micronuclei entry in experiment [10] is listed as “Approximately 7%”. The “Nuclear co-localization of CtBPs” value in experiment [11] was “showed the expected co-localization with YFP–CtBP2 in the nucleus”.
With SGW RLIRLY (head to tail) [CP65], in [4], the “Target (homodimerization disrupted in RTHS)” value is listed as “CtBP1/CtBP2” and the “Rank (top 3 CtBP1/CtBP2 inhibitors identified by SICLOPPS)” value was determined as 3.
Turning to `CSCCC(=O)C(=O)O` [MTOB, 2-keto-4-methylthiobutyrate], the “Repression of multiple CtBP-targeted genes” value in [12] was “reverse the repression of multiple CtBP-targeted genes in breast cancer cells”. Besides, the “Recruitment of CtBPs to target promoters” value in [13] is on record as “inhibiting the recruitment of CtBPs to target promoters”. In addition, in experiment [14], the “Repression of pro-apoptotic gene BIK” value is reported as “reverse the repression of the pro-apoptotic gene BIK in colon cancer cells”.
